Laboratory results reported in ChEMBL document CHEMBL3864121, “Development of ebsulfur analogues as potent antibacterials against methicillin-resistant Staphylococcus aureus” (Bioorg Med Chem, 2016).
Values after ≈ are worked out from the molar mass of the structure shown.

What was measured:
Staphylococcus aureus [1] = assay: Antibacterial activity against methicillin-resistant Staphylococcus aureus C16 measured after overnight incubation by broth double-dilution method; type: functional
Method in brief: (§1)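 MIC by broth double-dilution in liquid Mueller-Hinton medium. Values are reported in µg/mL.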

Staphylococcus aureus [2] = assay: Antibacterial activity against methicillin-resistant Staphylococcus aureus S17 measured after overnight incubation by broth double-dilution method; type: functional; method in brief: as §1
Staphylococcus aureus [3] = assay: Antibacterial activity against methicillin-resistant Staphylococcus aureus C19 measured after overnight incubation by broth double-dilution method; type: functional; method in brief: as §1
Staphylococcus aureus [4] = assay: Antibacterial activity against methicillin-resistant Staphylococcus aureus NRS77 measured after overnight incubation by broth double-dilution method; type: functional; method in brief: as §1
Staphylococcus aureus [5] = assay: Antibacterial activity against methicillin-resistant Staphylococcus aureus USA300 measured after overnight incubation by broth double-dilution method; type: functional; method in brief: as §1
Enterococcus = assay: Antibacterial activity against Vancomycin-resistant Enterococcus measured after overnight incubation by broth double-dilution method; type: functional; method in brief: as §1
[6] = test system: Staphylococcus epidermidis; assay: Antibacterial activity against Staphylococcus epidermidis ATCC 35984 measured after overnight incubation by broth double-dilution method; type: functional; conditions: RP62A
Method in brief: (§2)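 MIC by broth double-dilution in Mueller-Hinton medium. Re-testing at the time-kill inoculum used 1×10^6 CFU/mL.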

Staphylococcus aureus [7] = assay: Antibacterial activity against methicillin-resistant Staphylococcus aureus G12 measured after overnight incubation by broth double-dilution method; type: functional; method in brief: as §1
Staphylococcus aureus [8] = assay: Antibacterial activity against methicillin-resistant Staphylococcus aureus G14 measured after overnight incubation by broth double-dilution method; type: functional; method in brief: as §1
Enterococcus faecalis [9] = assay: Antibacterial activity against Enterococcus faecalis ATCC 49533 measured after overnight incubation by broth double-dilution method; type: functional; method in brief: as §2
Staphylococcus aureus [10] = assay: Antibacterial activity against methicillin-resistant Staphylococcus aureus ATCC 33591 measured after overnight incubation by broth double-dilution method; type: functional; method in brief: as §1
Staphylococcus aureus [11] = assay: Antibacterial activity against methicillin-resistant Staphylococcus aureus USA100 measured after overnight incubation by broth double-dilution method; type: functional; method in brief: as §1
Staphylococcus aureus [12] = assay: Antibacterial activity against methicillin-resistant Staphylococcus aureus 2 measured after overnight incubation by broth double-dilution method; type: functional; method in brief: as §1
Enterococcus faecium = assay: Antibacterial activity against Enterococcus faecium BM4105-RF measured after overnight incubation by broth double-dilution method; type: functional; method in brief: as §1
Enterococcus faecalis [13] = assay: Antibacterial activity against Enterococcus faecalis ATCC 29212 measured after overnight incubation by broth double-dilution method; type: functional; method in brief: as §2
Staphylococcus aureus [14] = assay: Antibacterial activity against methicillin-resistant Staphylococcus aureus 1 measured after overnight incubation by broth double-dilution method; type: functional; method in brief: as §1
Staphylococcus aureus [15] = assay: Antibacterial activity against methicillin-sensitive Staphylococcus aureus ATCC 6538 measured after overnight incubation by broth double-dilution method; type: functional; method in brief: as §1
Staphylococcus aureus [16] = assay: Antibacterial activity against methicillin-resistant Staphylococcus aureus S14 measured after overnight incubation by broth double-dilution method; type: functional; method in brief: as §1
Staphylococcus aureus [17] = assay: Antibacterial activity against methicillin-sensitive Staphylococcus aureus ATCC 25923 measured after overnight incubation by broth double-dilution method; type: functional; method in brief: as §1
Staphylococcus aureus [18] = assay: Antibacterial activity against methicillin-resistant Staphylococcus aureus NRS51 measured after overnight incubation by broth double-dilution method; type: functional; method in brief: as §1
Staphylococcus aureus [19] = assay: Antibacterial activity against methicillin-resistant Staphylococcus aureus NRS4 measured after overnight incubation by broth double-dilution method; type: functional; method in brief: as §1
Staphylococcus aureus [20] = assay: Antibacterial activity against methicillin-resistant Staphylococcus aureus G6 measured after overnight incubation by broth double-dilution method; type: functional; method in brief: as §1
Staphylococcus aureus [21] = assay: Antibacterial activity against methicillin-resistant Staphylococcus aureus S22 measured after overnight incubation by broth double-dilution method; type: functional; method in brief: as §1
Staphylococcus aureus [22] = assay: Antibacterial activity against methicillin-sensitive Staphylococcus aureus ATCC 29213 measured after overnight incubation by broth double-dilution method; type: functional; method in brief: as §1
Staphylococcus aureus [23] = assay: Antibacterial activity against methicillin-resistant Staphylococcus aureus C1 measured after overnight incubation by broth double-dilution method; type: functional; method in brief: as §1
Staphylococcus aureus [24] = assay: Antibacterial activity against methicillin-resistant Staphylococcus aureus USA600 measured after overnight incubation by broth double-dilution method; type: functional; method in brief: as §1
Listeria monocytogenes = assay: Antibacterial activity against Listeria monocytogenes ATCC 19115 measured after overnight incubation by broth double-dilution method; type: functional; method in brief: as §2
Staphylococcus aureus [25] = assay: Antibacterial activity against methicillin-resistant Staphylococcus aureus USA200 measured after overnight incubation by broth double-dilution method; type: functional; method in brief: as §1
Staphylococcus aureus [26] = assay: Antibacterial activity against methicillin-resistant Staphylococcus aureus C14 measured after overnight incubation by broth double-dilution method; type: functional; method in brief: as §1
[27] = test system: Mycolicibacterium smegmatis; assay: Antibacterial activity against Mycobacterium smegmatis MC2-155 measured after overnight incubation by broth double-dilution method; type: functional; conditions: str. MC2 155; method in brief: as §1
Staphylococcus aureus [28] = assay: Antibacterial activity against methicillin-resistant Staphylococcus aureus C2 measured after overnight incubation by broth double-dilution method; type: functional; method in brief: as §1
Staphylococcus aureus [29] = assay: Antibacterial activity against methicillin-resistant Staphylococcus aureus G1 measured after overnight incubation by broth double-dilution method; type: functional; method in brief: as §1
Staphylococcus aureus [30] = assay: Antibacterial activity against methicillin-resistant Staphylococcus aureus BRS3 measured after overnight incubation by broth double-dilution method; type: functional; method in brief: as §1
Staphylococcus aureus [31] = assay: Antibacterial activity against methicillin-resistant Staphylococcus aureus C7 measured after overnight incubation by broth double-dilution method; type: functional; method in brief: as §1
[32] = Solubility of compound in Muller-Hinton medium; type: physicochemical
Staphylococcus aureus [33] = assay: Antibacterial activity against methicillin-resistant Staphylococcus aureus S24 measured after overnight incubation by broth double-dilution method; type: functional; method in brief: as §1

O=c1c2ccccc2sn1-c1ccccn1
MIC (Staphylococcus aureus [1]): 7.8 µg/mL (≈ 34.2 µM)
MIC (Staphylococcus aureus [2]): 7.8 µg/mL (≈ 34.2 µM)
MIC (Staphylococcus aureus [3]): 7.8 µg/mL (≈ 34.2 µM)
MIC (Staphylococcus aureus [4]): 15.6 µg/mL (≈ 68.3 µM)
MIC (Staphylococcus aureus [5]): 7.8 µg/mL (≈ 34.2 µM)
MIC (Enterococcus): 7.8 µg/mL (≈ 34.2 µM)
MIC [6]: 3.9 µg/mL (≈ 17.1 µM)
MIC (Staphylococcus aureus [7]): 7.8 µg/mL (≈ 34.2 µM)
MIC (Staphylococcus aureus [8]): 7.8 µg/mL (≈ 34.2 µM)
MIC (Enterococcus faecalis [9]): > 125 µg/mL
MIC (Staphylococcus aureus [10]): 3.9 µg/mL (≈ 17.1 µM)
MIC (Staphylococcus aureus [11]): 7.8 µg/mL (≈ 34.2 µM)
MIC (Staphylococcus aureus [12]): 7.8 µg/mL (≈ 34.2 µM)
MIC (Enterococcus faecium): > 125 µg/mL
MIC (Enterococcus faecalis [13]): > 125 µg/mL
MIC (Staphylococcus aureus [14]): 15.6 µg/mL (≈ 68.3 µM)
MIC (Staphylococcus aureus [15]): 7.8 µg/mL (≈ 34.2 µM)
MIC (Staphylococcus aureus [16]): 2 µg/mL (≈ 8.76 µM)
MIC (Staphylococcus aureus [17]): 7.8 µg/mL (≈ 34.2 µM)
MIC (Staphylococcus aureus [18]): 7.8 µg/mL (≈ 34.2 µM)
MIC (Staphylococcus aureus [19]): 15.6 µg/mL (≈ 68.3 µM)
MIC (Staphylococcus aureus [20]): 7.8 µg/mL (≈ 34.2 µM)
MIC (Staphylococcus aureus [21]): 7.8 µg/mL (≈ 34.2 µM)
MIC (Staphylococcus aureus [22]): 7.8 µg/mL (≈ 34.2 µM)
MIC (Staphylococcus aureus [23]): 3.9 µg/mL (≈ 17.1 µM)
MIC (Staphylococcus aureus [24]): 15.6 µg/mL (≈ 68.3 µM)
MIC (Listeria monocytogenes): 7.8 µg/mL (≈ 34.2 µM)
MIC (Staphylococcus aureus [25]): 7.8 µg/mL (≈ 34.2 µM)
MIC (Staphylococcus aureus [26]): 7.8 µg/mL (≈ 34.2 µM)
MIC [27]: 7.8 µg/mL (≈ 34.2 µM)
MIC (Staphylococcus aureus [28]): 7.8 µg/mL (≈ 34.2 µM)
MIC (Staphylococcus aureus [29]): 7.8 µg/mL (≈ 34.2 µM)
MIC (Staphylococcus aureus [30]): 15.6 µg/mL (≈ 68.3 µM)
MIC (Staphylococcus aureus [31]): 7.8 µg/mL (≈ 34.2 µM)
solubility [32]: Soluble
MIC (Staphylococcus aureus [33]): 7.8 µg/mL (≈ 34.2 µM)
